Data taken from ChEMBL document CHEMBL1145499, “Asiatic acid and corosolic acid enhance the susceptibility of Pseudomonas aeruginosa biofilms to tobramycin” (2007).

Legend:
Format in all cases: functional
[1] = tested on: Pseudomonas aeruginosa; test: Antibacterial activity against Pseudomonas aeruginosa PAO1
[2] = tested on: Pseudomonas aeruginosa; test: Antibacterial activity against Pseudomonas aeruginosa PAO1 assessed as log reduction of bacterial count by rotating disk reactor method
In short: (§1)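 Rotating disk reactor (~200 rpm, 180 ml, 60-min residence, ca. 26°C) with polystyrene coupons and P. aeruginosa PAO1 inoculated per ASTM E-2196-02. Biofilms were grown 24 h in batch, then 24 h under flow. Compound was added to ~100 µg/ml final (ethanol or DMSO vehicle) for 24 h in batch. Coupons then received 100 µg/ml tobramycin or PBS for 2 h at room temperature. LR = negative-control mean log10 CFU/cm2 minus treated mean, three coupons per set.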

[3] = tested on: Pseudomonas aeruginosa; test: Antibacterial activity against Pseudomonas aeruginosa PAO1 assessed as log reduction of bacterial count at 50 ug/ml by rotating disk reactor method
[4] = tested on: Pseudomonas aeruginosa; test: Antibacterial activity against Pseudomonas aeruginosa PAO1 assessed as log reduction of bacterial count at 100 ug/ml by rotating disk reactor method; in short: as §1
[5] = tested on: Pseudomonas aeruginosa; test: Antibacterial activity against Pseudomonas aeruginosa PAO1 assessed as log reduction of bacterial count at 100 ug/ml by CDC biofilm reactor method
In short: (§2)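 CDC-type biofilm reactor with PAO1 on polystyrene coupons, grown 24 h batch then 24 h continuous flow. Medium was fed at 13 ml/min, giving ~27 min residence. Coupon treatments, inoculum, medium and analysis matched the rotating disk runs: sonication, plate counts, log10 CFU/cm2, and log reduction against untreated control.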

[6] = tested on: Pseudomonas aeruginosa; test: Antibacterial activity against Pseudomonas aeruginosa PAO1 assessed as log reduction of bacterial count at 10 ug/ml by rotating disk reactor method
[7] = tested on: Pseudomonas aeruginosa; test: Antibacterial activity against Pseudomonas aeruginosa PAO1 assessed as log reduction of bacterial count at 50 ug/ml by CDC biofilm reactor method; in short: as §2

## O=C(O)c1cn(C2CC2)c2cc(N3CCNCC3)c(F)cc2c1=O [CIPROFLOXACIN]
[1]
  MIC: ≥ 1 µg/mL
[2]
  Activity: -0.29

## C[C@H]1[C@H](C)CC[C@]2(C(=O)O)CC[C@]3(C)C(=CC[C@@H]4[C@@]5(C)C[C@@H](O)[C@H](O)C(C)(C)[C@@H]5CC[C@]43C)[C@H]12 [COROSOLIC ACID]
[1]
  MIC: > 128 µg/mL
[3]
  Activity: -0.04
[4]
  Activity: 0.02
[5]
  Activity: 0.7

## C[C@H]1[C@H](C)CC[C@]2(C(=O)O)CC[C@]3(C)C(=CC[C@@H]4[C@@]5(C)C[C@@H](O)[C@H](O)[C@@](C)(CO)[C@@H]5CC[C@]43C)[C@H]12 [ASIATIC ACID]
[1]
  MIC: ≥ 128 µg/mL
[6]
  Activity: 0.14
[3]
  Activity: 0.12
[4]
  Activity: 0.19
[7]
  Activity: 0.8

## NC[C@H]1O[C@H](O[C@H]2[C@H](O)[C@@H](O[C@H]3O[C@H](CO)[C@@H](O)[C@H](N)[C@H]3O)[C@H](N)C[C@@H]2N)[C@H](N)C[C@@H]1O [TOBRAMYCIN]
[2]
  Activity: 0.4
[6]
  Activity: 1.51
[3]
  Activity: 0.78
[4]
  Activity: 1.36
